In ChEMBL document CHEMBL4376814, “Novel cyclin-dependent kinase 9 (CDK9) inhibitor with suppression of cancer stemness activity against non-small-cell lung cancer” (Eur J Med Chem, 2019) one finds inhibition, IC50 and Activity data, which are given here for one compound.

Assay [1] has as its system A549. The experiment in a line: Antiproliferative activity against human A549 cells assessed as inhibition of cell viability at 10 uM after 72 hrs by CCK-8 assay relative to control. It is filed as functional. Particulars: A549, 72 h. The procedure, abridged:
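Single-concentration viability screen using CCK-8. Cells were seeded at 3000/well and treated for 72 h. A450 read after 1-4 h with reagent. Percent inhibition calculated against untreated control and blank wells as (Ac−As)/(Ac−Ab)×100%.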

The next assay deals with NCI-H1975. The experiment in a line: Antiproliferative activity against human NCI-H1975 cells assessed as inhibition of cell viability after 72 hrs by CCK-8 assay. Type of assay: functional, cell-based. The note with it: NCI-H1975, 72 h. The procedure, abridged: (§1)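 Cells kept at 37 °C, 5% CO2 in DMEM or RPMI-1640 with 10% FBS and 1% penicillin/streptomycin, then seeded at 3000 cells/well (adherent) or 10,000 cells/well (suspension). Exposed to a range of concentrations for 72 h. CCK-8 added for 1-4 h before reading A450. […] Three independent experiments.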

The test system of another assay is HeLa. The experiment in a line: Antiproliferative activity against human HeLa cells assessed as inhibition of cell viability after 72 hrs by CCK-8 assay. Type of assay: functional, cell-based. The method in brief: as §1
Assay [2] deals with A549. Nature of the assay: Induction of apoptosis in human A549 cells assessed as necrotic cells at 0.5 uM after 48 hrs by AnnexinV-FITC/PI staining-based flow cytometric analysis (reference value: 0.664%). It is filed as functional.
Assay [3] relates to NCI-H1299. Nature of the assay: Induction of apoptosis in human H1299 cells assessed as necrotic cells at 1 uM after 48 hrs by AnnexinV-FITC/PI staining-based flow cytometric analysis (reference value: 0.9%). It is filed as functional.
Assay [4] has as its system NCI-H1299. Nature of the assay: Induction of apoptosis in human H1299 cells assessed as late apoptotic cells at 0.5 uM after 48 hrs by AnnexinV-FITC/PI staining-based flow cytometric analysis (reference value: 1.77%). It is filed as functional.
Assay [5] concerns the target Activated CDC42 kinase 1 (Homo sapiens) (UniProt Q07912). The experiment in a line: Inhibition of recombinant human ACK1 (1 to 389 residues) at 1 uM using EFPIYDFLPAKKK as substrate measured after 40 mins in presence of [gamma33P]ATP by scintillation counting method relative to control.
Assay [6] addresses Myosin light chain kinase 2, skeletal/cardiac muscle (Homo sapiens) (UniProt Q9H1R3). Nature of the assay: Inhibition of recombinant full length human MYLK2 at 1 uM using KKLNRTLSFAEPG as substrate measured after 40 mins in presence of [gamma33P]ATP by scintillation counting method relative to control. The procedure, abridged:
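Single-point inhibition at 1 µM was measured in the Eurofins KinaseProfiler panel. Values are the mean of two independent experiments.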

The target in assay [7] is CDK4/Cyclin D3 (Homo sapiens) (UniProt P11802+P30281). Nature of the assay: Inhibition of recombinant full-length human CDK4/cyclinD3 at 1 uM using Rb fragment as substrate measured after 40 mins in presence of [gamma33P]ATP by scintillation counting method relative to control. It is filed as protein-complex assay. The procedure, abridged: (§2)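 Percent inhibition of kinase activity at a single compound concentration, measured by the outsourced Eurofins KinaseProfiler panel. Values are the mean of two independent experiments.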

Assay [8] deals with CDK6/cyclin D3 (Homo sapiens) (UniProt P30281+Q00534). Nature of the assay: Inhibition of recombinant full-length human CDK6/cyclinD3 at 1 uM using Histone H1 as substrate measured after 40 mins in presence of [gamma33P]ATP by scintillation counting method relative to control. It is filed as protein-complex assay.
Assay [9] addresses Cyclin-dependent kinase-like 4 (Homo sapiens) (UniProt Q5MAI5). Nature of the assay: Inhibition of human CDKL4 at 1 uM at 1 uM by radiometric method relative to control. The procedure, abridged:
as §2

For assay [10], the target named is Protein kinase C delta type (Homo sapiens) (UniProt Q05655). The experiment in a line: Inhibition of recombinant human PKCdelta (2 to end residues) at 1 uM using ERMRPRKRQGSVRRR as substrate measured after 40 mins in presence of [gamma33P]ATP by scintillation counting method relative to control.
Chain of Protein kinase C delta type (Homo sapiens) (Q05655 whole entry, looked up): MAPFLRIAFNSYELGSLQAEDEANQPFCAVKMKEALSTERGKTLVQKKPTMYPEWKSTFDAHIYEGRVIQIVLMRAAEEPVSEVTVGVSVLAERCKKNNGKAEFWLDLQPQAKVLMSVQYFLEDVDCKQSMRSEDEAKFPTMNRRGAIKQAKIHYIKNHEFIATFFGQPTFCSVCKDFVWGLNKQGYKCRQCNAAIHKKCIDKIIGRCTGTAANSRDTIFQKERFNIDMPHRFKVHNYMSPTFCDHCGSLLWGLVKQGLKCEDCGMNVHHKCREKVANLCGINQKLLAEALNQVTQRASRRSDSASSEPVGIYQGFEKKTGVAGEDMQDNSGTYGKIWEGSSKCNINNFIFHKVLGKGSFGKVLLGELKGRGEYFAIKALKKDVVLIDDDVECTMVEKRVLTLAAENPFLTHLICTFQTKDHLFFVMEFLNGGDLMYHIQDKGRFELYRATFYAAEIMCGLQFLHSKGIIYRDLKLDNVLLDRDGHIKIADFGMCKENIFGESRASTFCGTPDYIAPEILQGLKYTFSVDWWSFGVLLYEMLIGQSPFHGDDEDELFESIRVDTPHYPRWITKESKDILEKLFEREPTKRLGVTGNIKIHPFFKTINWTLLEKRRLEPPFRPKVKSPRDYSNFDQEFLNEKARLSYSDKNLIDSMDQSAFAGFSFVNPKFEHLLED
For assay [11], the target named is Dual specificity tyrosine-phosphorylation-regulated kinase 1A (Homo sapiens) (UniProt Q13627). The experiment in a line: Inhibition of recombinant full-length human DYRK1A at 1 uM using RRRFRPASPLRGPPK as substrate measured after 40 mins in presence of [gamma33P]ATP by scintillation counting method relative to control.
Assay [12] concerns Mitogen-activated protein kinase 14 (Homo sapiens), Q16539 [T106M]. The experiment in a line: Inhibition of recombinant full-length human SAPK2a T106M mutant at 1 uM using myelin basic protein as substrate measured after 40 mins in presence of [gamma33P]ATP by scintillation counting method relative to control.
Chain of Mitogen-activated protein kinase 14 (Homo sapiens), Q16539 [T106M] (Q16539 whole entry T106M): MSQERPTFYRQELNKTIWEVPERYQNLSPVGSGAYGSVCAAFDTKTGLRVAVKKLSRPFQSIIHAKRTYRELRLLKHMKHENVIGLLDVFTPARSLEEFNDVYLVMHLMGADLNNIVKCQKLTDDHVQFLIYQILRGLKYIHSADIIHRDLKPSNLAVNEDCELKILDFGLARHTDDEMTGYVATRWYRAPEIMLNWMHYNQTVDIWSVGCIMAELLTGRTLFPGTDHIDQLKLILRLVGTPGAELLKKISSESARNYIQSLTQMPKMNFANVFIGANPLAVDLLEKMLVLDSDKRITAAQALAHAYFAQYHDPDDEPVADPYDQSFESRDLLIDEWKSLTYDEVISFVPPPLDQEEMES
In assay [13] the test system is Receptor-type tyrosine-protein kinase FLT3 (Homo sapiens), P36888 [D835Y]. Nature of the assay: Inhibition of recombinant human Flt3 (564 to end residues) D835Y mutant at 1 uM using EAIYAAPFAKKK as substrate measured after 40 mins in presence of [gamma33P]ATP by scintillation counting method relative to control.
The test system of assay [14] is Glycogen synthase kinase-3 alpha (Homo sapiens), P49840 [UNDEFINED MUTATION]. The experiment in a line: Inhibition of recombinant full-length human GSK3alpha (2 to end residues) S449A mutant at 1 uM using phospho GS2 peptide as substrate measured after 40 mins in presence of [gamma33P]ATP by scintillation counting method relative to control.
Chain of Glycogen synthase kinase-3 alpha (Homo sapiens), P49840 [UNDEFINED MUTATION] (P49840 whole entry, looked up, stated change not applied, the tested form may be a part): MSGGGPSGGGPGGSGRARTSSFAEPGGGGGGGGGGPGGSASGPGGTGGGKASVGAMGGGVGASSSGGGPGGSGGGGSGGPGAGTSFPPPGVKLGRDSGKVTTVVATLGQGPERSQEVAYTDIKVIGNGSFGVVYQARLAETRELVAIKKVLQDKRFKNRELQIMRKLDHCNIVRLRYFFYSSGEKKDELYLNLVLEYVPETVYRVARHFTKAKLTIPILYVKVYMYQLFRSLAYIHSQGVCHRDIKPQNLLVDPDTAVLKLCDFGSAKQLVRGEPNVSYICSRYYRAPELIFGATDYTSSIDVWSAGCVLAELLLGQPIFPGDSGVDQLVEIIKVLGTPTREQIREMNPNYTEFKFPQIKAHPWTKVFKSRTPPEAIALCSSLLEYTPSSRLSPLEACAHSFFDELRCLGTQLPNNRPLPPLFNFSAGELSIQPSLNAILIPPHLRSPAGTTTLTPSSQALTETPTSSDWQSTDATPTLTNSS
For assay [15], the target named is Tyrosine-protein kinase HCK (Homo sapiens) (UniProt P08631). The experiment in a line: Inhibition of recombinant human activated HCK (230 to 497 residues) at 1 uM using GGMEDIYFEFMGGKKK as substrate measured after 40 mins in presence of [gamma33P]ATP by scintillation counting method relative to control.
Chain of Tyrosine-protein kinase HCK (Homo sapiens) (P08631 2-526 limits assumed): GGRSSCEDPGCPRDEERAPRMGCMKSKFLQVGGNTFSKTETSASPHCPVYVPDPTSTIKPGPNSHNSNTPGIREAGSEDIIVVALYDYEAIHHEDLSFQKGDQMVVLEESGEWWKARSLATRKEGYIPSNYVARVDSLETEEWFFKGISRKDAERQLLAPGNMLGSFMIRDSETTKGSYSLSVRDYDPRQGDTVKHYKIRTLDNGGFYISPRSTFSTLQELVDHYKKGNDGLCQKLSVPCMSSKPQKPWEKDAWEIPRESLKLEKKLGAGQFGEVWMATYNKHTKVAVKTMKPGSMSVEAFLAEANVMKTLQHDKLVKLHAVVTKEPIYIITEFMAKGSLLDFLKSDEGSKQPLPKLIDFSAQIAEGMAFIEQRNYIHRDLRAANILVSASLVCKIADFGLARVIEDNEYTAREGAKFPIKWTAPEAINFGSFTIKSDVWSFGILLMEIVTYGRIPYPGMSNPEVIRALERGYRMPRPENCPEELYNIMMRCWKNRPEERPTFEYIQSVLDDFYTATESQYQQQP
Assay [16] addresses Tyrosine-protein kinase SYK (Homo sapiens) (UniProt P43405). Nature of the assay: Inhibition of recombinant full-length human Syk at 1 uM using poly(Glu, Tyr) 4:1 as substrate measured after 40 mins in presence of [gamma33P]ATP by scintillation counting method relative to control.
The target in assay [17] is Mitogen-activated protein kinase 1 (Homo sapiens) (UniProt P28482). The experiment in a line: Inhibition of recombinant full-length human MAPK1 at 1 uM using MBP as substrate measured after 40 mins in presence of [gamma33P]ATP by scintillation counting method relative to control.
Assay [18] deals with Mitogen-activated protein kinase kinase kinase kinase 4 (Homo sapiens) (UniProt O95819). Nature of the assay: Inhibition of recombinant human MAP4K4 (1 to 328 residues) at 1 uM using RLGRDKYKTLRQIRQ as substrate measured after 40 mins in presence of [gamma33P]ATP by scintillation counting method relative to control.
Chain of Mitogen-activated protein kinase kinase kinase kinase 4 (Homo sapiens) (O95819 2-1239 limits assumed): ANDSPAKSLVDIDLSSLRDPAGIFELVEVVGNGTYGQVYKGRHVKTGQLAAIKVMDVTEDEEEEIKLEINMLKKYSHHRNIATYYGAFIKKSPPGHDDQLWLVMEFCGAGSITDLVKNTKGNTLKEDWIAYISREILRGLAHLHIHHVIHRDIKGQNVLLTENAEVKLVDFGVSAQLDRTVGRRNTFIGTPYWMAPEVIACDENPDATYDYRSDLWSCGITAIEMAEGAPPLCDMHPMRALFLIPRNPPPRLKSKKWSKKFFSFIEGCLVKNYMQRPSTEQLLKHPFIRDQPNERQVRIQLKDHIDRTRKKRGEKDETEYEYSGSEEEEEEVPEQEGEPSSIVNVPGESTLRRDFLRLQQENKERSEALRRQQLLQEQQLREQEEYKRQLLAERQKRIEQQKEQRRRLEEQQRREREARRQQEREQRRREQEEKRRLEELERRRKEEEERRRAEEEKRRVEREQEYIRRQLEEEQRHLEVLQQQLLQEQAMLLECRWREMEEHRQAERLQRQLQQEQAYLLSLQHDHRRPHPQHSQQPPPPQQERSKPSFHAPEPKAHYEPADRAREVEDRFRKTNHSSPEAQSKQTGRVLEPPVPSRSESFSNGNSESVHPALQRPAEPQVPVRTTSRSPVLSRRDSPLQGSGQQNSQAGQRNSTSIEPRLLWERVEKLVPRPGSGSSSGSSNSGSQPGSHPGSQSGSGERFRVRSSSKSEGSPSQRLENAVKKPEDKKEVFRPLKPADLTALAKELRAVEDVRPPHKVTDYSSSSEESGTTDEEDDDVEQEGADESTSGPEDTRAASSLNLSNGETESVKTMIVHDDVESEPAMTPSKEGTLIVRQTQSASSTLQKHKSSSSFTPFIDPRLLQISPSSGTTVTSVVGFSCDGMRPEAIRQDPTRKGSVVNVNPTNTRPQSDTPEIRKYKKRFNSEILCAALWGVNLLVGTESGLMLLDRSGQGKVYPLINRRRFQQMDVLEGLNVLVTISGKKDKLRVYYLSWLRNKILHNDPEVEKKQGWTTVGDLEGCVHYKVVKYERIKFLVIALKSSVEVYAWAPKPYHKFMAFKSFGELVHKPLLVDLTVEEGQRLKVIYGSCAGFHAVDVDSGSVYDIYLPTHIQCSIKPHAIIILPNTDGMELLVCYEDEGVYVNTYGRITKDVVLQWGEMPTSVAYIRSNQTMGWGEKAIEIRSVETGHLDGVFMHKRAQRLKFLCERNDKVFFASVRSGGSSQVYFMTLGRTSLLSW
For assay [19], the system named is PI3-kinase p110-alpha/p85-alpha (Homo sapiens), P27986+P42336 [H1047R]. Nature of the assay: Inhibition of recombinant full-length human PI3K p110alpha/p85alpha H1047R mutant at 1 uM using phosphatidylinositol-4, 5-bisphosphate as substrate measured after 40 mins by fluorescence assay relative to control.
Assay [20] addresses Casein kinase II subunit alpha' (Homo sapiens) (UniProt P19784). The experiment in a line: Inhibition of full length recombinant human CK2alpha2 at 1 uM using RRRDDDSDDD as substrate measured after 40 mins in presence of [gamma33P]ATP by scintillation counting method relative to control.

Chain of Cyclin-dependent kinase-like 4 (Homo sapiens) (Q5MAI5 whole entry): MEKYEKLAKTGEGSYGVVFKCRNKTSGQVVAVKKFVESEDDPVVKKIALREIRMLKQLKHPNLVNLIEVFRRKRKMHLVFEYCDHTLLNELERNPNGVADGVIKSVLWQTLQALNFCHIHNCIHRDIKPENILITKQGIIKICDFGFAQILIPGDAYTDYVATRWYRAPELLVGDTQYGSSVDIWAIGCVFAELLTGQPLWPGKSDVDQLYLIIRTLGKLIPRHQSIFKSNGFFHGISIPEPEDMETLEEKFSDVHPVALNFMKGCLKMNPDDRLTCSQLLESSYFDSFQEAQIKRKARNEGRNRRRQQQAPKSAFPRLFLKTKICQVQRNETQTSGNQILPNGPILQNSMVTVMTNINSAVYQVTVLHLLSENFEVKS
Chain of Activated CDC42 kinase 1 (Homo sapiens) (Q07912 whole entry, looked up, the tested form may be a part): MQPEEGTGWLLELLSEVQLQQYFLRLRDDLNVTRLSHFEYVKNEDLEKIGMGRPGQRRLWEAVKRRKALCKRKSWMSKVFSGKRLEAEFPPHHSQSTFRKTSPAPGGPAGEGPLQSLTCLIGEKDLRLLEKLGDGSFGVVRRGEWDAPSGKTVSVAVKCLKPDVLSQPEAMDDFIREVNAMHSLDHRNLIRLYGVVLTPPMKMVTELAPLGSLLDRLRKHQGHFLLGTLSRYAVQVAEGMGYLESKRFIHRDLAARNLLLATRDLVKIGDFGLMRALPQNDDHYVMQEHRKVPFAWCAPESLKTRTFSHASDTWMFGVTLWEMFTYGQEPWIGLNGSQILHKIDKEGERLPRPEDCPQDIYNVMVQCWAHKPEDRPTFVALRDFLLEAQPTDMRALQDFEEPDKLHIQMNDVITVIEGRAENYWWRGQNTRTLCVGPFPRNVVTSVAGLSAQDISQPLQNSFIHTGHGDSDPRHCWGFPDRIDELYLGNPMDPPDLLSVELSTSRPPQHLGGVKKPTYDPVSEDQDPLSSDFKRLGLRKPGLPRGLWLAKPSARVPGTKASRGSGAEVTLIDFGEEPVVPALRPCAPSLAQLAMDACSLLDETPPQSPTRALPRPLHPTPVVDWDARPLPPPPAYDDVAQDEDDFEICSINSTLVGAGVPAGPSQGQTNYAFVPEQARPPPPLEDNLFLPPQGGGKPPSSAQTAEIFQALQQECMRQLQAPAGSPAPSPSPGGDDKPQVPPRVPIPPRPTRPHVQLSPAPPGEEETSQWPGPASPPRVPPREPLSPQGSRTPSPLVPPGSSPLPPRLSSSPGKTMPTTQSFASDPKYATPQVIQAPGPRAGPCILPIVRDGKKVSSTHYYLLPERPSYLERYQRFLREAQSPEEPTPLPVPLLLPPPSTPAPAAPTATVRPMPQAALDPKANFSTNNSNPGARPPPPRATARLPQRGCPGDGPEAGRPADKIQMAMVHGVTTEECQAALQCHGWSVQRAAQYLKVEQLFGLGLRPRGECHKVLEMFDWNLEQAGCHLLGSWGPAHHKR
Chain of Casein kinase II subunit alpha' (Homo sapiens) (P19784 whole entry, looked up): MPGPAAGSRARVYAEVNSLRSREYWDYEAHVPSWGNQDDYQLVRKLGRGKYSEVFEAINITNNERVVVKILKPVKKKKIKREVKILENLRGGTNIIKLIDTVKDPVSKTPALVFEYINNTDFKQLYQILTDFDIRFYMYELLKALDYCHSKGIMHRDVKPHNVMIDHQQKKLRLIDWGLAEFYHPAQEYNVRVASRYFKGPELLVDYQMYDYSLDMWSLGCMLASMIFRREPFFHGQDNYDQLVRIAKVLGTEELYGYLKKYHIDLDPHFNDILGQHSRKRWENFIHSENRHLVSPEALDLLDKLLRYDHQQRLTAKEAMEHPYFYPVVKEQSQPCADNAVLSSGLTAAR

Turning to `CN(C)C(=O)c1cc2cnc(Nc3ccc(NC(=O)CCCCCCCN=C=S)cc3)nc2n1C1CCCC1`, the inhibition at 10 µM in the assay on A549 [1] is 99.2%. Also, the concentration for half-maximal inhibition (IC50) worked out at 837 nM in the assay on NCI-H1975 and 1850 nM with HeLa. The Activity in the assay with A549 [2] was found to be 6.11%; in the assay on NCI-H1299 [3], 3.64%; in the assay with NCI-H1299 [4], 3.64%. For the same compound, the inhibition stood at 82% in assay [5]; 12% in [6]; 87% in [7]; 79% in assay [8]; 25% in [9]; 8% in assay [10]. Moreover, the inhibition was 2% in assay [11]; 0% in assay [12]; 72% in assay [13]; 17% in [14]; 5% in assay [15]; 22% in assay [16]. For the same compound, the inhibition was 3% in assay [17], 16% in assay [18], 2% in [19] and -4% in [20].
